Experimental findings from publication PMC7658932 (ACS Omega, 2020) are described below.

A short description of data set [1]: Radiolabeling efficiency/kinetics of chelators with ^177Lu. In kind it is physicochemical. The following applies: 1 min, pH 5.5, RT, TLC, triplicate. A digest of the protocol:
(§1)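 Test compound (20 μg) in Chelex-treated 0.25 M NH4OAc (pH 5.5) was mixed with 90YCl3 or 177LuCl3 (2.22 MBq, 60 μCi, in 0.05 M HCl) using acid-washed, metal-free plasticware. The mixture was shaken at 1000 rpm at RT for 1 h. Aliquots taken at set times were run on silica gel ITLC in acetonitrile/water 3:2 and scanned by radio-TLC. Complex ran at ~50 mm, free radionuclide at ~30 mm.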

A short description of data set [2]: Radiolabeling efficiency/kinetics of chelators with ^90Y. In kind it is physicochemical. The following applies: pH 5.5, RT, TLC, triplicate. A digest of the protocol:
as §1

`O=C(O)CN1CCN(CCN(CC(=O)O)CC(=O)O)CCN(CC(CCCc2ccc([N+](=O)[O-])cc2)N(CC(=O)O)CC(=O)O)CC1` (stereo not drawn) [3p-C-NEPA, 2-{[2-(4-{2-[Bis(carboxymethyl)amino]-5-(4-nitrophenyl)pentyl}-7-(carboxymethyl)-1,4,7-triazonan-1-yl)ethyl](carboxymethyl)amino}acetic acid]: the “radiolabeling efficiency (%)” value in data set [1] is above 97%; in data set [2] (1 min), above 97%; in data set [2] (10 min) it was above 99%.
